Rows were chosen to be rich in hits. Some 1.3% of all compounds tested hit in one or more screens of this group.
VLA-4 inh: inhibition in human VLA-4 binding assay, primary screen, VLA-4 allosteric modulator project, MLPCN library, flow cytometry, VLA-4 expressing cells | Integrin alpha-4 (Homo sapiens), P13612 | ligand binding flow cytometry | inhibition, % (about 7 µM as worked out from the volumes in the protocol) | hit rate 0.2% among 330,000 | AID 2557, 2010; in the data active = inhibition above about 50%
Hep lipid drop: inhibitors of hepatocyte lipid droplet formation, primary screen, imaging, high-throughput imaging, BODIPY stain | AML12 mouse hepatocytes, oleate lipid droplets | inhibition, % at 6.5 µM | hit rate 0.4% among 240,000;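 active = lipid droplet intensity inhibited by at least 50%, with more than 500 cells counted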
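Material – AML12 mouse liver cells · Also added – oleate loading, 100 µM · Compound dosing – 6.5 µM single-point dosing · Times – overnight treatment with compound plus oleate · Measured by – fluorescence imaging, 20x objective, two fields per well · Read-out – percent inhibition of filter-corrected integrated lipid droplet intensity per well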
proCasp3 act: activators of human procaspase-3 D3A mutant, primary screen, biochemical, absorbance, PC-3 D3A mutant, single concentration; Caspase-3 (Homo sapiens), P42574; recombinant procaspase-3 D3A, Ac-DEVD-pNA absorbance 405 nm; activation, % at 8.5 µM; hit rate 0.11% among 330,000; AID 463141, 2010;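 active = activation above the mean of all tested compounds plus 3 SD, cut at about 21% in these data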;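 note: 0% = DMSO alone and 100% = DMSO wells spiked with extra 5 µM PC-3 D3A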
Target sequence (P42574 whole entry D9A/D28A/D175A): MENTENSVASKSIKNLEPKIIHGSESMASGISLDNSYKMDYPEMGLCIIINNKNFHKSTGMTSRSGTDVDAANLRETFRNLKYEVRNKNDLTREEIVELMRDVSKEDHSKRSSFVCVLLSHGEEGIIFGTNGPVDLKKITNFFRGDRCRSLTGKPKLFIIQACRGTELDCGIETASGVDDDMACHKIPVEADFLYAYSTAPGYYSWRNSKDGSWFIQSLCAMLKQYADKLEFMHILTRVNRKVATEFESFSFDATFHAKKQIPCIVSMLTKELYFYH
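Compound: 8.5 µM single point, 0.8% DMSO / Material: Autoprocessing-dead procaspase-3 D3A mutant enzyme / Timing: 1 h preincubation plus 2 h reaction at 25 °C / Medium: Zinc-free HEPES/NaCl buffer with 0.01% Triton X-100 at pH 7.4 / Technique: 405 nm absorbance of p-nitroaniline, reads at 0 and 120 min / Repeats: one well per compound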
GASC-1 inh: inhibitors of GASC-1 histone demethylase, primary screen, biochemical, fluorescence, DELFIA europium; Lysine-specific demethylase 4C (Homo sapiens), Q9H3R0; hit rate 0.069% among 330,000; GST-JMJD2C(1-420) H3K9me3 demethylation; inhibition, % at 2.35 µM;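 active = more than half of a compound's replicate wells show inhibition beyond 50%, single wells judged on their own value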;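 note: signal counts dimethyl H3K9 product captured on neutravidin plate; 0% = median of DMSO wells and 100% = 0.3 times that DMSO median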
Target sequence (Q9H3R0 1-420 limits assumed): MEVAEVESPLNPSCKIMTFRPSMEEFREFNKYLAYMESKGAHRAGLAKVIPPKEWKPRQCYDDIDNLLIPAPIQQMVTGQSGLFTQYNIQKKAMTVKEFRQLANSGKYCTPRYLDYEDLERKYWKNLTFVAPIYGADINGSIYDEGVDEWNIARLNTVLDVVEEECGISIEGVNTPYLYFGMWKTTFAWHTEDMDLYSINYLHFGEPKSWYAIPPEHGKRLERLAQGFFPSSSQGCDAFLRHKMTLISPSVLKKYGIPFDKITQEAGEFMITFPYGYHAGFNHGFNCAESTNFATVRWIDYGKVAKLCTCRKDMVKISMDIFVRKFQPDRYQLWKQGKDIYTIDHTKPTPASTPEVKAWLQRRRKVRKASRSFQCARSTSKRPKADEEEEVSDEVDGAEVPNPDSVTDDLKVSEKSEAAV
GRK2 aptamer HTS: compounds blocking aptamer binding on GRK2 – biochemical, human GRK2, bead flow cytometry, HTS, primary screen | hit rate 0.59% among 330,000 | Beta-adrenergic receptor kinase 1 (Homo sapiens), P25098 | inhibition of aptamer binding, % at 10 µM | FAM-aptamer displacement from GRK2 | AID 488847, 2010;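 active = inhibition of aptamer binding above 40%, roughly 3 SD of noise, on plates passing a quality check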;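 note: median bead fluorescence of bound FAM aptamer so fluorescent compounds give negative values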
proCasp7 act: procaspase-7 activators, primary screen, counter-screen for procaspase-3 activator project, biochemical, absorbance, HTS, human; Caspase-7 (Homo sapiens), P55210; recombinant procaspase-7, Ac-DEVD-pNA absorbance 405 nm; D23A/D198A/D206A triple mutant, cannot self-cleave; scale: DMSO 0, 5 µM enzyme 100; activation, % at 8.5 µM; hit rate 0.093% among 330,000; AID 463210, 2010;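 active = percent activation above the screen-wide mean plus 3 SD, cut at about 25% in these data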
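signal = Epi-absorbance of released pNA at 405 nm, two timepoints | assay system = Uncleavable procaspase-7 mutant enzyme | reagent = Ac-DEVD-pNA substrate, 400 µM as added | times = 1 h enzyme–compound preincubation and 2 h substrate reaction, both 25 °C | benchmarks = low DMSO alone, high DMSO plus 5 µM PC-7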
VLA-4 allo CP: retest of VLA-4 allosteric modulators, confirmation, cell-based, cherry-picked plates, U937, HUTS-21 LIBS antibody | shares compounds with VLA-4 inh | U937 cells, HUTS-21 LIBS mAb binding, flow cytometry; LDV ligand present at threefold Kd | inhibition, % at 6.7 µM | hit rate 2% among 1,300 | AID 2813, 2010; in the data active = inhibition above about 40%;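 note: 0% = ligand without compound and 100% = no ligand background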
Numbers without * were called inactive.

`COC(=O)C1CN(C(=O)c2ccc(OC(F)F)cc2)c2ccccc2O1` (stereo unspecified) gave VLA-4 inh 26, Hep lipid drop 6, proCasp3 act 1, GASC-1 inh 4, GRK2 aptamer HTS 3 and proCasp7 act 1.
Screening FC(F)(F)c1cccc(NC(=S)Nc2ccc(Cl)cc2Cl)c1 returned VLA-4 inh 90*, proCasp3 act -6, GASC-1 inh 3, GRK2 aptamer HTS 2, proCasp7 act -10 and VLA-4 allo CP 11.
`CCCCC[C@@H]1C=C(C(=O)O)[C@H](c2ccc(Cl)cc2)N1S(=O)(=O)c1ccc(C)cc1` gave VLA-4 inh 16, proCasp3 act 4, GRK2 aptamer HTS 1, proCasp7 act 0 and VLA-4 allo CP 1.
For Cc1ccc(-c2nn3c(C)nnc3c3ccccc23)cc1S(=O)(=O)NCc1ccco1 the results were VLA-4 inh -5, Hep lipid drop -5, proCasp3 act -7, GASC-1 inh 4, GRK2 aptamer HTS 3, proCasp7 act 3 and VLA-4 allo CP 0.
`CCCCNC(=O)/C(C#N)=C/c1ccc(C(=O)OC)cc1` gave VLA-4 inh 4, Hep lipid drop 2, proCasp3 act 6, GASC-1 inh 16, GRK2 aptamer HTS 0, proCasp7 act 8 and VLA-4 allo CP 21.
NC(=O)COc1ccc(/C=C2\C(=O)ON=C2c2ccccc2)cc1 was read as VLA-4 inh 13, proCasp3 act 2, GASC-1 inh -9, GRK2 aptamer HTS 4 and proCasp7 act 10.
`COC(=O)c1ccc(N2CCN(c3ccccc3)CC2)c(N)c1` gave VLA-4 inh 45, Hep lipid drop -41, proCasp3 act -3, GASC-1 inh -13, GRK2 aptamer HTS 5, proCasp7 act 10 and VLA-4 allo CP 2.
COc1ccc(-c2noc(CCC(=O)NCCCN3CCN(c4ccc(F)cc4)CC3)n2)cc1 was read as VLA-4 inh 57*, Hep lipid drop -38, proCasp3 act 6, GASC-1 inh 11, GRK2 aptamer HTS 0, proCasp7 act -3 and VLA-4 allo CP -6.
`CN(CC(=O)Nc1ccc(F)c(F)c1F)C(=O)CCc1nc2sc3c(c2c(=O)[nH]1)CCCC3` gave VLA-4 inh -1, proCasp3 act 0, GASC-1 inh 2, GRK2 aptamer HTS 6 and proCasp7 act 4.
For COC(=O)c1ccc(N2CCN(c3ccccc3)CC2)c(NC(=O)C2CC2)c1 the results were VLA-4 inh 5, proCasp3 act 1, GASC-1 inh 0, GRK2 aptamer HTS 0 and proCasp7 act 4.
Screening O=C(O)c1ccc(NC2OC[C@@H](O)[C@H](O)[C@H]2O)cc1 (stereo partly specified) returned VLA-4 inh 59*, proCasp3 act 0, GASC-1 inh -1, GRK2 aptamer HTS 11, proCasp7 act -8 and VLA-4 allo CP -6.
`CC(C(=O)NC(C)(C)C)N(Cc1cccs1)C(=O)CCN1CCc2ccccc21` (stereo unspecified) gave VLA-4 inh 7, Hep lipid drop -40, proCasp3 act -2, GASC-1 inh -16, GRK2 aptamer HTS 0 and proCasp7 act 3.
Screening O=C(O)c1cccc(NC(=O)c2cccc(S(=O)(=O)Nc3cccc([N+](=O)[O-])c3)c2)c1 returned VLA-4 inh 5, Hep lipid drop 2, proCasp3 act 7, GASC-1 inh 6, GRK2 aptamer HTS 0 and proCasp7 act 7.
COc1cccc(-c2sc3ccccc3c2-c2ccc(OCCN(C)C)cc2)c1 was read as VLA-4 inh 72*, proCasp3 act 3, GASC-1 inh 5, GRK2 aptamer HTS 0, proCasp7 act 5 and VLA-4 allo CP 44*.
For CCC1Sc2ccc(S(=O)(=O)Nc3cc(OC)cc(OC)c3)cc2NC1=O (stereo unspecified) the results were VLA-4 inh 3, Hep lipid drop 3, proCasp3 act -6, GASC-1 inh 15, GRK2 aptamer HTS 6 and proCasp7 act 0.
CCC(C(=O)OCC(=O)Nc1c(C)n(C)n(-c2ccccc2)c1=O)c1ccccc1 (stereo unspecified) was read as VLA-4 inh 36, Hep lipid drop 9, proCasp3 act 2, GASC-1 inh -6, GRK2 aptamer HTS 2, proCasp7 act 7 and VLA-4 allo CP -2.
Screening CCOC(=O)N1CCN(c2nc3ccc(C(=O)c4ccccc4)cc3n3cnnc23)CC1 returned VLA-4 inh -9, Hep lipid drop 3, proCasp3 act 6, GASC-1 inh -28, GRK2 aptamer HTS 1 and proCasp7 act 1.
Screening Cc1ccccc1N(CC(=O)NCCSCc1ccccc1)S(C)(=O)=O returned VLA-4 inh 3, Hep lipid drop -8, proCasp3 act 0, GASC-1 inh 23, GRK2 aptamer HTS 3 and proCasp7 act 5.
For CSc1ccc(CN(C)C(=O)C23CC4CC(CC(Cl)(C4)C2)C3)cc1 the results were VLA-4 inh 64*, Hep lipid drop 12, proCasp3 act 8, GASC-1 inh 2, GRK2 aptamer HTS 0, proCasp7 act 0 and VLA-4 allo CP -7.
`Cc1cccc(C)c1NS(=O)(=O)c1cc2c3c(c1)CCN3C(=O)CC2` gave VLA-4 inh 13, proCasp3 act 4, GASC-1 inh -16, GRK2 aptamer HTS 0 and proCasp7 act 0.
Screening COc1ccc(-c2csc(NC3=NCCCCC3)n2)cc1 returned VLA-4 inh 0, Hep lipid drop 12, proCasp3 act 3, GASC-1 inh 0, GRK2 aptamer HTS 0 and proCasp7 act 14.
`O=C(CCC(=O)c1ccc(F)cc1)Nc1cccc(C(F)(F)F)c1` gave VLA-4 inh 5, Hep lipid drop 21, proCasp3 act -7, GASC-1 inh 5, GRK2 aptamer HTS 0 and proCasp7 act 12.
COC(=O)[C@H](Cc1ccccc1)NC(=O)N1CCCCC1 was read as VLA-4 inh -6, Hep lipid drop 26, proCasp3 act 4, GASC-1 inh -2, GRK2 aptamer HTS 0 and proCasp7 act 3.

Bioassay records (PubChem)
